Screening results as filed in PubChem.
UCH37 inh: blocks the human deubiquitinase UCH37; Q9Y5K5; purified proteasome/UCH37, Ub-AMC cleavage fluorescence; inhibition, % (no concentration beside the values); 330,000 compounds, 0.33% hits; AID 588478;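 active means mean inhibition over replicate wells above about 20%, limit read from the data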;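 further: 0% = compound-free wells with enzyme and 100% = wells lacking proteasome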
Target sequence (Q9Y5K5 whole entry, looked up): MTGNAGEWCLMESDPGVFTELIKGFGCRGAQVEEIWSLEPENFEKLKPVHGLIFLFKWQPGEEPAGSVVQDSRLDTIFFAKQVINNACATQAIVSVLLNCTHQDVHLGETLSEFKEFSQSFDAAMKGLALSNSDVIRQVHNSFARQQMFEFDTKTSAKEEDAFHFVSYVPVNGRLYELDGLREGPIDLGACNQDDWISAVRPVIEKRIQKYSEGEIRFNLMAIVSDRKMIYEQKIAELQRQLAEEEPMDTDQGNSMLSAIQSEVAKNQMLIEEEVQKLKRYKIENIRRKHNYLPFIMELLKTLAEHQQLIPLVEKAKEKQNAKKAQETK
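Material: human UCH37 enzyme supplied as purified proteasome complex / Amount: 0.15 nM proteasome as dispensed / Buffer or medium: pH 7.4 Tris-HCl (50 mM) with ovalbumin, ATP-MgCl2, DTT / Times: preincubation 30 min, reaction 25 min, room temperature / Technique: AMC fluorescence from Ub-AMC cleavage, excitation 355 nm, emission 460 nm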
Fh CTSL1 inh: blocks F. hepatica cathepsin L1 in PFM18AAP counter-screen. 300,000 compounds, 0.49% hits. AID 1906. recombinant F. hepatica cathepsin L1, Z-Leu-Arg-MCA fluorescence. inhibition, % at 5.96 µM;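 active means inhibition above the mean of all tested compounds plus 3 SD, set per screening campaign, cut at about 17% in these data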;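 further: 0% = plate median of test compound wells and 100% = 1 µM Z-Phe-Ala-diazomethylketone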
SUMO HTRF inh: blocks human SUMOylation mediated by UBC9; 290,000 compounds, 0.36% hits; HTRF SUMOylation assay, SAE1/SAE2 + UBC9, in vitro; AID 2006; inhibition, % at 35 µM; in the data active means inhibition above about 50%, passing the limit was not always enough
Target sequence (P63279 whole entry, looked up): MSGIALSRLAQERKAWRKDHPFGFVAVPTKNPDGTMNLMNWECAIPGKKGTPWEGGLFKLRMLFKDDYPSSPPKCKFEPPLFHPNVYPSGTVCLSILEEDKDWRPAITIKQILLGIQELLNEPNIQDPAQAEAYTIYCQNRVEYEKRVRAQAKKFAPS
Neddylation inh: inhibitors of human cullin neddylation | inhibition, % at 25 µM | 360,000 compounds, 0.58% hits | P61081+Q13564 | TR-FRET cullin neddylation, biochemical; in the data active means inhibition above about 36%
An asterisk follows results filed as active; i = inactive; ? = inconclusive; / = not tested or not shown. Sampled rows, rich in hits. Any-hit rate of the full collection: about 1.4%.

SMILES | UCH37 inh | Fh CTSL1 inh | SUMO HTRF inh | Neddylation inh
COc1cc(/C=C2\CCC(C3CCCC3)C2=O)cc(OC)c1OC (stereo not given) | 4 | 27* | -3 | -4
O=C(CCc1ccc(S(=O)(=O)NC2CCCCC2)cc1)N(Cc1ccccc1)Cc1ccccc1 | 33* | 2 | 8 | -12
Cc1cc(C=NNC(=O)c2ccncc2)c(C)n1-c1ccccc1 | 12 | / | / | /
CC(=O)c1ccc(-c2ccc(C(=O)N3CCC(C(N)=O)CC3)o2)cc1 | -276 | 2 | / | 69*
CON=Cc1ccc(N2CCN(C(=O)c3ccc(Cl)cc3Cl)CC2)c([N+](=O)[O-])c1 | 4 | / | / | /
Fc1ccc(C=NNC(=S)Nc2ccc(Cl)cc2)cc1F | 6 | / | / | /
Cc1cc(-c2n[nH]c(=S)n2N=Cc2cccc(O)c2)n[nH]1 | 3 | / | / | /
COc1cc(C=NN=Cc2c[nH]c(=O)c(C#N)c2Nc2ccccc2)ccc1O | 4 | / | / | /
Cc1cc(C=NNC(=O)c2ccccc2F)c(C)n1-c1ccccc1 | 4 | / | / | /
CC(=NNC(=S)NCc1ccccc1)c1ccc(Cl)cc1 | 3 | / | / | /
O=[N+]([O-])c1cc(C=Nn2cnnc2)ccc1N1CCCC1 | 21* | / | / | /
COc1ccc(C2C3=C(CC(C)(C)CC3=O)N(CC(=O)O)C3=C2C(=O)CC(C)(C)C3)cc1OC | 3 | 20* | 0 | -2
O=C(CN1C(=O)/C(=C2\SC(=S)N(CCS(=O)(=O)O)C2=O)c2ccccc21)Nc1cccc(Br)c1 | 18 | -2 | 56* | 1
O=S(=O)(Nc1nc2ccccc2nc1N1CCc2ccccc2C1)c1ccc(Br)cc1 | -17 | 0 | 35 | 61*
CCOc1cc(C2C3=C(CC(C)(C)CC3=O)N(CCOC)C3=C2C(=O)CC(C)(C)C3)ccc1OC | -4 | -1 | 3 | -3
Cc1cccc(OCCCC(=O)O)c1 | 7 | -4 | 2 | 2
Cc1cc(N2CCCCC2)nc2ccccc12 | -20 | 2 | 7 | 5
CCCCNC(=O)OC(C)CNC(=O)Oc1cccc(C)c1 (stereo not given) | 1 | 26* | 19 | 0
Cc1ccc(C(N)=NOC(=O)C(C)c2ccc([N+](=O)[O-])cc2)cc1 (stereo not given) | 0 | / | / | /
CCOC(=O)Nc1ccc(OC)cc1S(=O)(=O)N1CCCCC1 | 29* | -9 | 33 | 5
COc1cc(C(=O)NC2CCN(C)CC2)ccc1Nc1ncc2c(n1)N(C1CCCCC1)CCC(=O)N2C | / | / | / | 40*
CCOc1ccccc1C=NNc1cc(C)nc2ccc(C)cc12 | -31 | / | / | /
Cn1c(=NNC(=O)C2CCCCC2)sc2ccccc21 | 1 | / | / | /
O=C(NNC(=O)c1cccs1)c1ccco1 | -1 | -9 | 15 | -3
Cc1c(NC(=O)c2cc(C3CC3)on2)c(=O)n(-c2ccccc2)n1C | -3 | 42* | -2 | 2
SMILES | UCH37 inh | Fh CTSL1 inh | SUMO HTRF inh | Neddylation inh
CC12CCC(CC1=NO)C2(C)C (stereo not given) | 1 | / | / | /
CCOC(=O)C1(Nc2nccs2)Sc2ccccc2NC1=O (stereo not given) | -2 | 33* | -6 | -10
CCOC(=O)/C=C/C(=O)NNC(=O)c1ccccc1Cl | -2 | 46* | 1 | -5
CC(=O)Nc1ccc(NC(=O)CC2Nc3cccc4cccc(c34)NC2=O)cc1 (stereo not given) | 4 | 6 | ? | -26
COc1cc(NC(=S)NC2CC(C)(C)NC(C)(C)C2)cc(OC)c1 | 0 | -1 | 8 | -8
COc1cccc(OCc2cc(C=NNc3ccc(C(=O)O)cc3)ccc2OC)c1 | -18 | / | / | /
S=C(Nc1ccc2cn[nH]c2c1)Nc1ccccc1Cl | 3 | -3 | 88* | 9
COc1cccc(C(=O)N2CCN(c3ccc(N4CCOCC4)nn3)CC2)c1 | -206 | 3 | / | 61*
Cn1c(SCc2cccc(F)c2)nnc1-c1cnccn1 | 4 | 54* | 12 | 4
O=C(O)C(=Cc1cccc([N+](=O)[O-])c1)c1ccccc1 | / | / | / | -20
Cn1c2ccccc2c2cc(C(=O)NNC(=O)CCl)sc21 | -25 | 94* | 4 | 18
NC(=O)c1oc2ccccc2c1NC(=O)c1nc2ccccc2s1 | -26 | -1 | 10 | 21
CCOC(=O)/C=C/C(=O)Nc1ccc(Oc2ccccc2)cc1 | 0 | 31* | 1 | -3
CCOC(=O)/C(C#N)=C/C=C1/C=CC=CN1C | 20* | 9 | -20 | -33
O=C1C(Cl)=C(N2CCCCC2)C(=O)C(Cl)=C1c1cnc(N2CCCCC2)s1 | -26 | / | 59* | -5
C[C@](N)(Cc1ccc(O)c(O)c1)C(=O)O | 4 | / | 90* | 0
CCCOC(=O)c1ccc(NC(=O)C(=O)NCC2CCCO2)cc1 (stereo not given) | 1 | 1 | -11 | 0
CC1=C(C#N)c2nc(N)c(C#N)c(C)c2/C1=C\c1ccc(-c2ccccc2C(=O)O)o1 | 22* | / | 40 | -23
Cc1nc(/C=C/c2ccccc2)cc(/C=C/c2ccccc2)n1 | -36 | 0 | -4 | 29
CCOc1ccc(Nc2nc3ccccc3n3nnnc23)cc1 | -31 | 3 | 8 | 40*
CS(=O)(=O)c1ccc(C(=O)NCC2(N3CCCCC3)CCCCC2)cc1 | 3 | 29* | -2 | 5
O=C1C(Cl)=C(Nc2ccccc2O)C(=O)N1c1ccccc1 | 4 | 73* | 6 | -25
Cc1ccsc1C=NNc1cn[nH]c(=O)c1Cl | 9 | / | / | /
Cc1ccc(N(CC(=O)NN=Cc2cccnc2)S(=O)(=O)c2ccccc2)cc1 | 1 | / | / | /
O=[N+]([O-])c1ccc(Sc2cccc[n+]2[O-])c2nonc12 | 15 | / | 66* | -6
SMILES | UCH37 inh | Fh CTSL1 inh | SUMO HTRF inh | Neddylation inh
C[C@@H]1CN(c2c(F)c(N)c3c(=O)c(C(=O)O)cn(C4CC4)c3c2F)C[C@H](C)N1 | / | / | 4 | /
Cc1cc(C=NNC(N)=S)c(C)n1-c1ccc(Br)cc1 | -3 | / | / | /
COc1ccc(CCn2c(N)c(C(=O)NCc3ccco3)c3nc4ccccc4nc32)cc1OC | -67 | -1 | 100 | 21
CC(=NNC(=O)c1ccccc1)c1ccc2c(c1)OCO2 | 3 | / | / | /
COc1ccc(NC(=O)CN(C)C(=O)/C=C/c2cn(-c3ccccc3)nc2-c2ccc(C)cc2)cc1 | -4 | 20* | / | -15
CCN(CC)c1ccc2cc(C(N)=O)c(=O)oc2c1 | -80 | 6 | 14 | 48*
N#Cc1c(N)n(CCCN2CCOCC2)c2nc3ccccc3nc12 | i | 3 | 31 | /
O=[N+]([O-])c1ccccc1N=Nc1ccc(O)cc1O | 21* | / | / | -183
Cc1ccc(-n2nc(C)c(C=Nn3c(C)n[nH]c3=S)c2Cl)cc1 | 5 | / | / | /
Nc1nonc1-n1nnc(C(=O)NN=Cc2ccccn2)c1-c1ccccc1 | 1 | / | / | /
